The record followed here is ChEMBL document CHEMBL1142433, “Synthesis and pharmacological characterization at glutamate receptors of the four enantiopure isomers of tricholomic acid” (J Med Chem, 2008).

Chain of Metabotropic glutamate receptor 1 (P23385 whole entry): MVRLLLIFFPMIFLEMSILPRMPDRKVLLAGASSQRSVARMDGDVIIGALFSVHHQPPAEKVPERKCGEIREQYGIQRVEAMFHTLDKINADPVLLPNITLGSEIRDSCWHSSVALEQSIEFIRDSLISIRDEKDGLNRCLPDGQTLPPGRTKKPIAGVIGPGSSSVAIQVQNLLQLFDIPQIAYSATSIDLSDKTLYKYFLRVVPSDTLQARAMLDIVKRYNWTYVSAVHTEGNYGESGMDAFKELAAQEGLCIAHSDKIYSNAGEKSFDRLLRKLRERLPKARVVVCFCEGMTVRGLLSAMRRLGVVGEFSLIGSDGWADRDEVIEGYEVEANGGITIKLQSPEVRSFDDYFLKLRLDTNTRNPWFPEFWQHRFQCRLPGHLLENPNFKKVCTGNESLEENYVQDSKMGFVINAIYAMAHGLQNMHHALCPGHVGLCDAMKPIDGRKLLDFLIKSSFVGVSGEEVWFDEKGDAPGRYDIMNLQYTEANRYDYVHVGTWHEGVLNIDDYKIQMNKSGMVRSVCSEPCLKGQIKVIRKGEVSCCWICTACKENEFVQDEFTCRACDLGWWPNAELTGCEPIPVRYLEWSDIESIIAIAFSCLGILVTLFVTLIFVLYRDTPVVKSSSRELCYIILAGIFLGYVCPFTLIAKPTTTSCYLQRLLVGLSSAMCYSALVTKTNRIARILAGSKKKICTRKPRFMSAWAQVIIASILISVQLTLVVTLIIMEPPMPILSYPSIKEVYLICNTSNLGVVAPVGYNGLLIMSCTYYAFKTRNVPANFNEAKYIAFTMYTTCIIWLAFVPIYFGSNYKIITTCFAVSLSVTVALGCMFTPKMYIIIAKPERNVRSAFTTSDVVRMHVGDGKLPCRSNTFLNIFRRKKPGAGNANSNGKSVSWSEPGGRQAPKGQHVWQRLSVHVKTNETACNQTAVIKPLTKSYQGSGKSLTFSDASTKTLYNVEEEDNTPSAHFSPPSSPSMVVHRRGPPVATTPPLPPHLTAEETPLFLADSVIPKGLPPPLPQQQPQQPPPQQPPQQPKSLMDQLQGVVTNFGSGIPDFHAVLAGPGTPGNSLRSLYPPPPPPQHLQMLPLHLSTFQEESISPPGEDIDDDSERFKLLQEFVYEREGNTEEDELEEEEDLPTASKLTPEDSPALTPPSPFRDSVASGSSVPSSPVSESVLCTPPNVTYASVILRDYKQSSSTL
Chain of Metabotropic glutamate receptor 4 (P31423 whole entry): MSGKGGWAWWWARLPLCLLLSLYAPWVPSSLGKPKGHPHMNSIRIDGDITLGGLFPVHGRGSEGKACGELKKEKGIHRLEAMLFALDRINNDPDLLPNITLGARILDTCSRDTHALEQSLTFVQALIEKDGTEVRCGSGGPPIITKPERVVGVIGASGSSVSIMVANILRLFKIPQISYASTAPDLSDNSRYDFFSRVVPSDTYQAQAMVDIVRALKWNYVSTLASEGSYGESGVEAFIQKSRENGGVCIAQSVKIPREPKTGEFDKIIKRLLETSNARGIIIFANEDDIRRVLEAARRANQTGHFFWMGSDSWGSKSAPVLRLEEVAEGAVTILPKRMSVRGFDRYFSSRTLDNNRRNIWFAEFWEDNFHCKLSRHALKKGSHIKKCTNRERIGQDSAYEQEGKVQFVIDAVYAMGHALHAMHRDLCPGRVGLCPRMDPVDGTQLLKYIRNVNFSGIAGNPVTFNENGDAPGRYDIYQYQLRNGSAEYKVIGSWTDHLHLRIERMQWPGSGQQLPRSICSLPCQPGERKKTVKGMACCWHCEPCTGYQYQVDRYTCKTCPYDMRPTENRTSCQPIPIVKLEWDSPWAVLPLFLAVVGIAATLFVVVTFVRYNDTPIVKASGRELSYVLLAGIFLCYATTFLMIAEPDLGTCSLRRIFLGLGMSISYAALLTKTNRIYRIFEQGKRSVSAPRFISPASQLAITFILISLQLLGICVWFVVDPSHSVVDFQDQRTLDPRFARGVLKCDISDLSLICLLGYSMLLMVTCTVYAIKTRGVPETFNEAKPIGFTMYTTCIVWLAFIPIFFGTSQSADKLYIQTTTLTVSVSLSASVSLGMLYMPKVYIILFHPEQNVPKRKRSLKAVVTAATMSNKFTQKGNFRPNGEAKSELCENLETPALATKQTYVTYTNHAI
Chain of Glutamate receptor 2 (Rattus norvegicus) (P19491 whole entry): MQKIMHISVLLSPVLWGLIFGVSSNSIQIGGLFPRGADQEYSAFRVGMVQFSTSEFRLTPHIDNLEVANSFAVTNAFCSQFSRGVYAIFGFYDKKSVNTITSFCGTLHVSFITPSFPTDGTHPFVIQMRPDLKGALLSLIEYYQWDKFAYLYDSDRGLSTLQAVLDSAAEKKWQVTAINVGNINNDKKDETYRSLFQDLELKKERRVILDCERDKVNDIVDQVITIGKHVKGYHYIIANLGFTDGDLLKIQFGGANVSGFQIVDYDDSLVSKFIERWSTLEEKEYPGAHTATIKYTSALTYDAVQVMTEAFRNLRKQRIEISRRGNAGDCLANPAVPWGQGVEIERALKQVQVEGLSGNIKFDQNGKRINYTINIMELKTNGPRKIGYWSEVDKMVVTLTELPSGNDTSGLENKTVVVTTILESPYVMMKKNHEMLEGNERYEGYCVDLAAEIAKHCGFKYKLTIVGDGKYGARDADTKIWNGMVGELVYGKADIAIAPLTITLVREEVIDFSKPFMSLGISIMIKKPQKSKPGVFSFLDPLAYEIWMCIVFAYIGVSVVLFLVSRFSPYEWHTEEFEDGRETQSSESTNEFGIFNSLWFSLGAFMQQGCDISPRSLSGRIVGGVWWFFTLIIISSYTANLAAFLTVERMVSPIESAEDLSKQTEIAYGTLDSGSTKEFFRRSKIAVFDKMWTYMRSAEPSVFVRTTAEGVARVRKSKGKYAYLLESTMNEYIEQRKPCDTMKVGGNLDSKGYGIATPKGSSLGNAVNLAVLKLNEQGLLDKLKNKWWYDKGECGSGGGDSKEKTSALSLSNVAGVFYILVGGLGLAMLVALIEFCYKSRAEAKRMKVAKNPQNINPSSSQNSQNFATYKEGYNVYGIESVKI

For the first experiment, the target named is Metabotropic glutamate receptor 2 (Rattus norvegicus, UniProt P31421). In words: Activity at rat cloned mGluR2 expressed in CHO cells assessed as effect on cAMP accumulation.
Chain of Metabotropic glutamate receptor 2 (P31421 whole entry): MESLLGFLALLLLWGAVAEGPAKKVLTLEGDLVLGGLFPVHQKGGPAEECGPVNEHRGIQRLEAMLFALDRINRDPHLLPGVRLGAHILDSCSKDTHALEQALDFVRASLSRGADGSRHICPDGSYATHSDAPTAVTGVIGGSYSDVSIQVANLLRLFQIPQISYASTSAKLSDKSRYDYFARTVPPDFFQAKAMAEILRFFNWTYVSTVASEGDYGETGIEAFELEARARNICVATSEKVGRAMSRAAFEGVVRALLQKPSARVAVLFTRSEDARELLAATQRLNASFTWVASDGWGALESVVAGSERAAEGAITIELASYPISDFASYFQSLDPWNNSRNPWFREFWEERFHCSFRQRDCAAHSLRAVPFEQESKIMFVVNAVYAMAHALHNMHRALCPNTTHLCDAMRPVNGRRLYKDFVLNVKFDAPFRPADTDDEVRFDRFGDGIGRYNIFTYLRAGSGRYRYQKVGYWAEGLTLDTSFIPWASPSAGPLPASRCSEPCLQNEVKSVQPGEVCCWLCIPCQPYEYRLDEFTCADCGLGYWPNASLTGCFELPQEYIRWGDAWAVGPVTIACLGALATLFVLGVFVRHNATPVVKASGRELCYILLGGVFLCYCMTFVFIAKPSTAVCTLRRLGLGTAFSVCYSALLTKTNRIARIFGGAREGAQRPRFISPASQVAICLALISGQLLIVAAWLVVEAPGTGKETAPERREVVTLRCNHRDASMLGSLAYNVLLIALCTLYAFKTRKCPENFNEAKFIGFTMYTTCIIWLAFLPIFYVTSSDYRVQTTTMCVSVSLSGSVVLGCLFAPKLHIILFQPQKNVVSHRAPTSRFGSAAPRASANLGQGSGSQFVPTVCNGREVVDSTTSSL
Details: not given
It is filed as functional, cell-based. A digest of the protocol: (§1)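 Second-messenger functional assay on rat mGluR1a (group I), mGluR2 (group II) and mGluR4 (group III) expressed in CHO cells. EC50 in µM with pEC50, reported as mean [pEC50 ± SEM] of at least three independent experiments.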
(In general: Cyclic AMP is a second messenger, typically raised through Gs and lowered through Gi signalling.)
In general, EC50 refers to the concentration that produces a half-maximal response. On to `NC(C(=O)O)C1CC(O)=NO1` (racemic; form 1) [TRICHOLOMIC ACID], for which the EC50 was over 1 mM.
Same read-out and setting: under `N[C@@H](C(=O)O)[C@H]1CC(O)=NO1` stands over 1 mM.

In the next experiment the target is Glutamate NMDA receptor. The experiment can be described thus: Displacement of [3H]CGP-39653 from NMDA receptor in rat cortical membrane. It is filed as cell membranes.
Details: not given
A digest of the protocol:
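NMDA receptor binding on rat cortical membranes prepared by the Ransom and Stec method, with [3H]CGP39653 as radioligand. Ki in µM reported as mean [pKi ± SEM] of at least three individual experiments.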
What is called IC50 is the concentration needed to halve the response being measured. The molecule `NC(C(=O)O)C1CC(O)=NO1` (racemic; form 1) [TRICHOLOMIC ACID] registered an IC50 of 0.0015 mM.
One may read the Ki as a dissociation constant, usually derived from enzyme kinetics or from competition with a known ligand. As to `N[C@@H](C(=O)O)[C@H]1CC(O)=NO1`, the Ki worked out at 0.00067 mM and the “Log Ki” value is listed as -6.19.

Biological target in the next experiment: not listed separately
The experiment can be described thus: Displacement of [3H]AMPA from AMPA receptor in rat cortical membrane. In kind it is cell membranes.
Details: not given
In a few lines:
(§2)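 Competition binding on rat cortical membranes prepared by the Ransom and Stec method, using [3H]AMPA (AMPA receptors) or [3H]KA (kainate receptors). IC50 in µM reported as mean [pIC50 ± SEM] of at least three individual experiments.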
On the technique in general: Displacement assays read how much labelled ligand stays bound in the presence of the test substance.
`N[C@H](C(=O)O)c1cc(O)no1` [IBOTENIC ACID] had an IC50 of over 0.1 mM.
As for `NC(C(=O)O)C1CC(O)=NO1` (racemic; form 1) [TRICHOLOMIC ACID], the IC50 stood at 0.0011 mM and the “Log IC50” value was -5.86.
Regarding `N[C@@H](C(=O)O)[C@H]1CC(O)=NO1`, the IC50 is over 0.1 mM.

Biological target in the next experiment: not listed separately
In words: Displacement of [3H]KA from kainate receptor in rat cortical membrane. It is filed as cell membranes.
Details: not given
In a few lines:
as §2
With `N[C@H](C(=O)O)c1cc(O)no1` [IBOTENIC ACID], the IC50 was 0.022 mM and the “Log IC50” value is on record as -4.66.
As for `NC(C(=O)O)C1CC(O)=NO1` (racemic; form 1) [TRICHOLOMIC ACID], the IC50 was 0.00076 mM and the “Log IC50” value is -6.14.
For `N[C@@H](C(=O)O)[C@H]1CC(O)=NO1`, the IC50 is over 0.1 mM.

The target in a further experiment is Glutamate receptor 1 (Rattus norvegicus) (UniProt P19490). The experiment can be described thus: Activity at rat cloned iGluR1 expressed in human HEK293 cells by calcium imaging assay relative to L-glutamate. In kind it is cell-based. Also on record: concentration or dose not given beside the values.
Details: not given
A digest of the protocol:
(§3)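 Rat iGluR1–6 subtypes cloned and expressed in HEK cells: iGluR2, iGluR5 and iGluR6 as the Q forms; iGluR1–4 marked with subscript "i". Receptor activation was read by Fluo-4 calcium imaging.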
Take `N[C@H](C(=O)O)c1cc(O)no1` [IBOTENIC ACID]: the Activity worked out at 6%.
Same read-out and setting: to `N[C@@H](C(=O)O)[C@H]1CC(O)=NO1` belongs 15%.

A further experiment has as its target Glutamate receptor ionotropic, kainate 2 (Rattus norvegicus) (UniProt P42260). The experiment can be described thus: Activity at rat cloned iGluR6 expressed in human HEK293 cells by calcium imaging assay relative to L-glutamate. In kind it is cell-based. The arrangement: concentration or dose not given beside the values.
Details: not given
In a few lines:
as §3
`N[C@H](C(=O)O)c1cc(O)no1` [IBOTENIC ACID]: the Activity was 96%.
For `N[C@@H](C(=O)O)[C@H]1CC(O)=NO1`, the Activity worked out at 11%.

The next experiment has as its target Metabotropic glutamate receptor 1 (Rattus norvegicus, UniProt P23385). In words: Activity at rat cloned mGluR1a expressed in CHO cells assessed as effect on cAMP accumulation. To be noted: read-out: EC50. In kind it is functional, cell-based. In a few lines:
as §1
With `N[C@H](C(=O)O)c1cc(=O)[nH]o1` [IBOTENIC ACID], the concentration giving a half-maximal response (EC50) was 0.043 mM.
Consider `NC(C(=O)O)C1CC(O)=NO1` (racemic; form 1) [TRICHOLOMIC ACID], for which the EC50 amounted to 0.79 mM.
Same read-out and setting: to `N[C@@H](C(=O)O)[C@H]1CC(O)=NO1` belongs over 1 mM.

Another experiment concerns the target Glutamate receptor 4 (Rattus norvegicus, UniProt P19493). In words: Activity at rat cloned iGluR4 expressed in human HEK293 cells by calcium imaging assay. It is filed as cell-based.
Details: not given
A digest of the protocol:
as §3
Regarding `N[C@H](C(=O)O)c1cc(=O)[nH]o1` [IBOTENIC ACID], the EC50 was over 1 mM.
Same read-out and setting: to `N[C@@H](C(=O)O)[C@H]1CC(O)=NO1` belongs over 1 mM.

For a further experiment, the target named is Glutamate receptor 2 (Rattus norvegicus, UniProt P19491). In words: Activity at rat cloned iGluR2 expressed in human HEK293 cells by calcium imaging assay.
Chain of Glutamate receptor 2 (P19491 whole entry): as the sequence (P19491 whole entry) above
Details: not given
It is filed as cell-based.
As for `N[C@H](C(=O)O)c1cc(=O)[nH]o1` [IBOTENIC ACID], the concentration giving a half-maximal response (EC50) is over 1 mM.
As for `N[C@@H](C(=O)O)[C@H]1CC(O)=NO1`, the half-maximal effective concentration (EC50) was over 1 mM.

The target of another experiment is Glutamate receptor ionotropic, kainate 1 (Rattus norvegicus, UniProt P22756). The experiment can be described thus: Activity at rat cloned iGluR5 expressed in human HEK293 cells by calcium imaging assay. It is filed as cell-based.
Chain of Glutamate receptor ionotropic, kainate 1 (P22756 whole entry): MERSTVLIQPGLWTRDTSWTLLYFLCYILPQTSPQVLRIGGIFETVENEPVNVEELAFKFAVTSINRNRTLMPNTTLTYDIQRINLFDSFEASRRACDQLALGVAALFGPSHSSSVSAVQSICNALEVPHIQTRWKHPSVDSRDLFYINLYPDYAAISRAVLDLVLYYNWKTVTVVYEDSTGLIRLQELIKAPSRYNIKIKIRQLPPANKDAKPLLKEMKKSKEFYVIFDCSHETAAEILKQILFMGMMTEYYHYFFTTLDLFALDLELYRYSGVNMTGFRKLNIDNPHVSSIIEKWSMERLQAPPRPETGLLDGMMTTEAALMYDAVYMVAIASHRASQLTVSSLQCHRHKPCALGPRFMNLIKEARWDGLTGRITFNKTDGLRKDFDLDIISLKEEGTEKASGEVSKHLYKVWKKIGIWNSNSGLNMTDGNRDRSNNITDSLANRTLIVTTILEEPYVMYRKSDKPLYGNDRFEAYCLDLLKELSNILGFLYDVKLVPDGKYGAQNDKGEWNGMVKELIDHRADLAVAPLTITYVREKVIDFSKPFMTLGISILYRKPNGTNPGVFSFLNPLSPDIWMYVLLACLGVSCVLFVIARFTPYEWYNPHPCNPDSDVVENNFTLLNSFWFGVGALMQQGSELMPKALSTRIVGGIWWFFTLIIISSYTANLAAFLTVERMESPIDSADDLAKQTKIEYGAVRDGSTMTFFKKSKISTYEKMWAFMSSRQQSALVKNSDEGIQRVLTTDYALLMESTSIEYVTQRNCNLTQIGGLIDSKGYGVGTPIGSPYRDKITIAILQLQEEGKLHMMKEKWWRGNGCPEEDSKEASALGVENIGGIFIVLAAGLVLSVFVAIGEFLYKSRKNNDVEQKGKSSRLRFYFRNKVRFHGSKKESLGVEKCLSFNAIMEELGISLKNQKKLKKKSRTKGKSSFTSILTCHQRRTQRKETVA
Details: not given
As to `N[C@H](C(=O)O)c1cc(=O)[nH]o1` [IBOTENIC ACID], the concentration for a half-maximal effect (EC50) is over 1 mM.
On to `N[C@@H](C(=O)O)[C@H]1CC(O)=NO1`, for which the EC50 was over 1 mM.

A further experiment concerns the target Glutamate receptor 3 (Rattus norvegicus) (UniProt P19492). In words: Activity at rat cloned iGluR3 expressed in human HEK293 cells by calcium imaging assay relative to L-glutamate. In kind it is cell-based. Also on record: concentration or dose not given beside the values.
Details: not given
A digest of the protocol: as §3
In the case of `N[C@H](C(=O)O)c1cc(O)no1` [IBOTENIC ACID], the Activity was found to be 1%.
On to `N[C@@H](C(=O)O)[C@H]1CC(O)=NO1`, for which the Activity is 10%.

A further experiment concerns the target Glutamate receptor 3 (Rattus norvegicus, UniProt P19492). The experiment can be described thus: Activity at rat cloned iGluR3 expressed in human HEK293 cells by calcium imaging assay. In kind it is cell-based. Particulars: read-out: EC50. In a few lines:
as §3
Consider `N[C@H](C(=O)O)c1cc(=O)[nH]o1` [IBOTENIC ACID], for which the 50% effective concentration (EC50) is over 1 mM.
For the molecule `N[C@@H](C(=O)O)[C@H]1CC(O)=NO1`, the 50% effective concentration (EC50) was over 1 mM.

A further experiment concerns the target Glutamate receptor 1 (Rattus norvegicus, UniProt P19490). The experiment can be described thus: Activity at rat cloned iGluR1 expressed in human HEK293 cells by calcium imaging assay. In kind it is cell-based.
Details: not given
A digest of the protocol: as §3
On to `N[C@H](C(=O)O)c1cc(=O)[nH]o1` [IBOTENIC ACID], for which the half-maximal effective concentration (EC50) is over 1 mM.
As to `N[C@@H](C(=O)O)[C@H]1CC(O)=NO1`, the EC50 is over 1 mM.

The next experiment concerns the target Metabotropic glutamate receptor 4 (Rattus norvegicus, UniProt P31423). The experiment can be described thus: Activity at rat cloned mGluR4 expressed in CHO cells assessed as effect on cAMP accumulation. In kind it is functional, cell-based.
Details: not given
In a few lines: as §1
With `N[C@H](C(=O)O)c1cc(=O)[nH]o1` [IBOTENIC ACID], the EC50 was over 1 mM.
In the case of `NC(C(=O)O)C1CC(O)=NO1` (racemic; form 1) [TRICHOLOMIC ACID], the concentration giving a half-maximal response (EC50) was over 1 mM.
With `N[C@@H](C(=O)O)[C@H]1CC(O)=NO1`, the half-maximal effective concentration (EC50) was over 1 mM.

The target in the next experiment is Glutamate receptor ionotropic, kainate 2 (Rattus norvegicus, UniProt P42260). The experiment can be described thus: Activity at rat cloned iGluR6 expressed in human HEK293 cells by calcium imaging assay. It is filed as cell-based.
Details: not given
In a few lines: as §3
Turning to `N[C@H](C(=O)O)c1cc(=O)[nH]o1` [IBOTENIC ACID], the EC50 is over 1 mM.
As to `N[C@@H](C(=O)O)[C@H]1CC(O)=NO1`, the half-maximal effective concentration (EC50) is over 1 mM.

A further experiment concerns the target Glutamate receptor 2 (Rattus norvegicus) (UniProt P19491). In words: Activity at rat cloned iGluR2 expressed in human HEK293 cells by calcium imaging assay relative to L-glutamate. In kind it is cell-based. The arrangement: concentration or dose not given beside the values.
Details: not given
In a few lines: as §3
On to `N[C@H](C(=O)O)c1cc(O)no1` [IBOTENIC ACID], for which the Activity came to 2%.
Take `N[C@@H](C(=O)O)[C@H]1CC(O)=NO1`: the Activity was determined as 13%.

The target of the next experiment is Glutamate receptor ionotropic, kainate 1 (Rattus norvegicus) (UniProt P22756). In words: Activity at rat cloned iGluR5 expressed in human HEK293 cells by calcium imaging assay relative to L-glutamate. In kind it is cell-based.
Chain of Glutamate receptor ionotropic, kainate 1 (Rattus norvegicus) (P22756 whole entry): as above
Details: not given
Also on record: concentration or dose not given beside the values. In a few lines: as §3
In the case of `N[C@H](C(=O)O)c1cc(O)no1` [IBOTENIC ACID], the Activity was found to be 8%.
Take `N[C@@H](C(=O)O)[C@H]1CC(O)=NO1`: the Activity stood at 10%.

A further experiment has as its target Glutamate receptor 4 (Rattus norvegicus) (UniProt P19493). The experiment can be described thus: Activity at rat cloned iGluR4 expressed in human HEK293 cells by calcium imaging assay relative to L-glutamate. In kind it is cell-based. The arrangement: concentration or dose not given beside the values.
Details: not given
In a few lines: as §3
For `N[C@H](C(=O)O)c1cc(O)no1` [IBOTENIC ACID], the Activity is 32%.
Take `N[C@@H](C(=O)O)[C@H]1CC(O)=NO1`: the Activity was determined as 9%.
